Results on 16 compounds are retold here after ChEMBL document CHEMBL1132715, “Comparative molecular field analysis of hydantoin binding to the neuronal voltage-dependent sodium channel” (J Med Chem, 1999).

The nature of data set [1]: Partition coefficient (logP). The conditions noted are these: octanol/water. The format is physicochemical.
Data set [2] addresses Sodium channel alpha subunits; brain (Types I, II, III) (Rattus norvegicus, UniProt P04775+P04774+P08104). Nature of the data set: In vitro inhibition of Voltage-gated sodium channel by the displacement of [3H]batrachotoxin A 20-alpha-benzoate in rat brain cerebral cortex synaptoneurosomes. The format is tissue-based. Summed up:
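Rat cerebral cortex gray matter synaptoneurosomes (~1 mg protein), washed in HEPES/choline chloride buffer pH 7.4 and stored at –70 °C. […] Filtration read-out; nonspecific binding taken with 300 μM veratridine. Points run in triplicate; IC50 by Probit analysis, using only 10–90% inhibition.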

On to `CCCCCCCC(O)(C(N)=O)c1ccccc1` (stereo unspecified), for which the log partition coefficient (logP) in data set [1] (read-out: logP) is 3.7. The IC50 in data set [2] worked out at 9 µM. In the case of `O=C1NC(=O)C2(CCCc3ccccc32)N1` (stereo unspecified), the log partition coefficient (logP) in data set [1] (read-out: logP) worked out at 1.46. Still for that read-out and setting: the figure for `O=C1NC(=O)C2(CCc3ccccc32)N1` (stereo unspecified) is 0.96. Turning to `CCCCCCC1(c2ccccc2)NC(=O)NC1=O` (stereo unspecified), the logP in data set [1] (read-out: logP) was determined as 3.4. This compound also came in with an IC50 in data set [2] of 13 µM.

For `O=C1NC(=O)C2(CCCCCc3ccccc32)N1` (stereo unspecified), in data set [1] (read-out: logP), the log partition coefficient (logP) was found to be 2.46. On to `CC12C(=O)NC(=O)N1CCc1ccccc12` (stereo unspecified), for which the logP in data set [1] (read-out: logP) was found to be 1.52. As for `CCN1C(=O)NC(=O)C1(C)c1ccccc1` (stereo unspecified), the logP in data set [1] (read-out: logP) was found to be 2.02. `CCCCCCCCCC1(c2ccccc2)NC(=O)NC1=O` (stereo unspecified): the logP in data set [1] (read-out: logP) amounted to 4.96. Also, in data set [2], the IC50 turned out to be 5 µM.

As for `CCCCC1(c2ccc(C)cc2)NC(=O)NC1=O` (stereo unspecified), the log partition coefficient (logP) in data set [1] (read-out: logP) is 2.96.

Regarding `O=C1NC(=O)C(c2ccccc2)(C2CCCCC2)N1` (stereo unspecified), in data set [1] (read-out: logP), the logP came to 2.96. This compound gave an IC50 in data set [2] of 58 µM.

With `O=C1NC(=O)C2(CCCCc3ccccc32)N1` (stereo unspecified), in data set [1] (read-out: logP), the logP amounted to 1.96. Still for that read-out and setting: next, `CCCCC1(c2cccc(C)c2)NC(=O)NC1=O` (stereo unspecified): 2.96. With `CCCCCCCC1(c2ccccc2)NC(=O)NC1=O` (stereo unspecified), the lipophilicity (logP) in data set [1] (read-out: logP) is 3.96. This compound also returned a 50% inhibitory concentration (IC50) in data set [2] of 5 µM. For the compound `CCCCC1(c2ccccc2C)NC(=O)NC1=O` (stereo in doubt; 14a), the log partition coefficient (logP) in data set [1] (read-out: logP) is 2.96.

`CCCCC1(c2ccccc2C)NC(=O)NC1=O` (stereo in doubt; 14b) displayed a logP in data set [1] of 2.96.

With `NC(=O)N1c2ccccc2C=Cc2ccccc21` [CARBAMAZEPINE], the log partition coefficient (logP) in data set [1] (read-out: logP) stood at 2.13.
